For series [1], the system named is 5637. Put plainly: Cytotoxicity against human 5637 cells assessed as growth inhibition at 100 to 200 uM after 48 hrs by MTT assay relative to control. The format is functional. The gist of the method:
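5637 bladder carcinoma cells in DMEM with 10% FBS, seeded 2 × 10^4/well, grown 24 h at 37 °C, 5% CO2. Exposed to 200–12.5 μM from DMSO stocks (final DMSO ≤0.25%, solvent control) for 48 h. MTT added for 3 h, formazan dissolved in DMSO, read at 492 nm. Growth inhibition = [1 − Abs treated/Abs control] × 100%. Three independent experiments.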

Series [2] deals with 5637. Put plainly: Induction of apoptosis in human 5637 cells assessed as ratio of Bax mRNA to Bcl2 mRNA level at 100 uM after 48 hrs by real-time PCR analysis (reference value: 0.08 to 0.13). The format is functional. The gist of the method: (§1)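 5637 cells seeded at 2 × 10^5 per well and grown 24 h. Treated with 50 or 100 μM for 48 h, washed in PBS, RNA extracted. Bax, Bcl-2, caspase-9 and survivin mRNA measured by real-time PCR; Bax:Bcl-2 ratio derived. Experiments in triplicate.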

Series [3] deals with 5637. Put plainly: Upregulation of caspase-9 mRNA expression in human 5637 cells at 100 uM after 48 hrs by real-time PCR analysis relative to control. It counts as functional, cell-based. In short, it runs like this:
as §1
(In general: Real-time PCR tracks product formation cycle by cycle.)

The test system of series [4] is 5637. Put plainly: Cytotoxicity against human 5637 cells assessed as growth inhibition after 48 hrs by MTT assay. Conditions: Homo sapiens, 5637, 48 h. The format is functional, cell-based. In short, it runs like this:
(§2)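 5637 cells in log phase, seeded at 2 × 10^4 per well and grown 24 h. Exposed for 24, 48 or 72 h to 200−12.5 μM in DMSO (final ≤0.25%, vehicle group included). MTT added for 3 h, formazan dissolved in DMSO, read at 492 nm. Growth inhibition = [1 − Abs treated/Abs control] × 100%. […] Three independent experiments.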
(In general: Tetrazolium dyes change colour on reduction, which living cells bring about.)

Series [5] relates to 5637. Put plainly: Induction of apoptosis in human 5637 cells assessed as DNA fragmentation at 50 to 100 uM after 48 hrs by TUNEL assay relative to control. It counts as functional, cell-based. The gist of the method:
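5637 cells treated 48 h, then collected and fixed. TdT-mediated BrdU labelling of fragmented DNA, detected with TMR-anti-BrdU after 30 min staining in the dark at room temperature. TUNEL-positive cells counted by flow cytometry.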

Series [6] is described as follows: Antioxidant activity assessed as thiol peroxidase-like activity assessed as time required to oxidize 50% of benzenethiol during reduction of hydrogen peroxide measured for 180 secs by UV spectroscopic analysis. The following applies: 0.05 h.
The subject of series [7] is Liver. Put plainly: Toxicity in rat liver slices assessed as change in ALT release relative to control. The following applies: in vitro.
In series [8] the test system is 5637. Put plainly: Downregulation of Bcl2 mRNA expression in human 5637 cells at 100 uM after 48 hrs by real-time PCR analysis relative to control. The format is functional, cell-based. In short, it runs like this: as §1
Series [9] has as its system 5637. Put plainly: Induction of apoptosis in human 5637 cells assessed as early and late apoptotic cells at 100 uM after 48 hrs by annexin V-PE/7-AAD staining-based flow cytometric analysis (reference value: 7.36%). The format is functional. In general terms: A flow cytometer gives signals particle by particle.
The subject of series [10] is 5637. Put plainly: Induction of apoptosis in human 5637 cells assessed as ratio of Bax mRNA to Bcl2 mRNA level at 50 uM after 48 hrs by real-time PCR analysis (reference value: 0.08 to 0.13). The format is functional. The gist of the method:
as §1

Series [11] concerns 5637. Put plainly: Downregulation of survivin mRNA expression in human 5637 cells at 100 uM after 48 hrs by real-time PCR analysis relative to control. The format is functional, cell-based. In short, it runs like this:
as §1

Series [12] has as its system Liver. Put plainly: Toxicity in rat liver assessed as effect on cell viability at 50 to 200 uM after 2 hrs by MTT reduction assay relative to control. In short, it runs like this:
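Liver slices from healthy adult rats preincubated 10 min in Krebs Ringer pH 7.4. Compound added to 200, 100 or 50 μM final for 2 h at 37 °C. MTT (5 mg/mL) added for 30 min at 37 °C, formazan dissolved in DMSO, absorbance read at 570 and 700 nm. Expressed as % of untreated; three experiments.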

A further series relates to Brain. Put plainly: Antioxidant activity in Wistar rat brain assessed as inhibition of TBARS formation at 200 uM after 60 mins by spectrophotometric method relative to control. It counts as functional. In short, it runs like this: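 Adult male Wistar rat brain (250−350 g) homogenized 1:10 w/v in 10 mM Tris-HCl pH 7.4 and spun at 2000 rpm for 10 min; low-speed supernatant (S1) used. Blank lacked Fe. TBARS read at 532 nm against MDA standard. Three experiments.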

Series [13] relates to Liver. Put plainly: Toxicity in rat liver assessed as change in AST release relative to control. The format is tissue-based.
In series [14] the test system is 5637. Put plainly: Cytotoxicity against human 5637 cells assessed as growth inhibition at 50 uM after 48 hrs by MTT assay relative to control. The following applies: Homo sapiens, 5637, 48 h; read-out: GI. The format is functional. The gist of the method:
as §2

Series [15] can be described thus: Antioxidant activity assessed as thiol peroxidase-like activity assessed as time required to oxidize 50% of benzenethiol during reduction of hydrogen peroxide measured for 180 secs by UV spectroscopic analysis relative to control. Conditions: 0.05 h.
Series [16] has as its system 5637. Put plainly: Induction of apoptosis in human 5637 cells at 50 uM after 48 hrs by annexin V-PE/7-AAD staining-based flow cytometric analysis (reference value: 7.36%). It counts as functional.
The test system of series [17] is 5637. Put plainly: Cytotoxicity against human 5637 cells assessed as dead cells at 100 uM after 48 hrs by calcein/ethidium bromide staining-based fluorescence microscopic analysis relative to control. It counts as functional, cell-based. The gist of the method: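 5637 bladder carcinoma cells (DMEM, 10% FBS) seeded at 2 × 10^4 per well and grown 24 h. Exposed to 100 or 50 μM compound for 48 h. Washed, then stained with calcein (live, green) and ethidium homodimer (dead, red). Scored by multicolor fluorescence microscopy.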

Series [18] deals with 5637. Put plainly: Cytotoxicity against human 5637 cells assessed as growth inhibition at 12.5 to 200 uM after 48 hrs by MTT assay relative to control. It counts as functional. The gist of the method: as §2

This is an account of results in ChEMBL document CHEMBL3421622, “New organochalcogen multitarget drug: synthesis and antioxidant and antitumoral activities of chalcogenozidovudine derivatives” (J Med Chem, 2015).

The structures appear in SMILES notation. Activity calls are given as the source filed them. No cut-off for these calls is given here.

The IC50 is the concentration that gives 50% inhibition. In general, inhibition refers to the drop in the measured response relative to a control, in per cent.

As to `Cc1cn([C@H]2C[C@H](N=[N+]=[N-])[C@@H](C[Se]c3ccccc3)O2)c(=O)[nH]c1=O`, the “growth inhibition (GI)” value with 5637 [1] is given as >50%. Besides, the Ratio with 5637 [2] is reported as 10.6; with 5637 [10], 1.45. In addition, the outcome in the series on 5637 [3], in the series with 5637 [5], with 5637 [8] and in the series with 5637 [11] was Active. Besides, the IC50 with 5637 [4] worked out at 78.9 µM. The t50 in [6] was 56.4 min. In addition, the Activity result in the series on Liver [7] is “Non-toxic”; in the series with 5637 [9], 90.74%; in the series with Liver [12], “Non-toxic”; in the series on Liver [13], “Non-toxic”. Also, the inhibition result with Brain was “Active”.
Consider `Cc1ccc([Se]C[C@H]2O[C@@H](n3cc(C)c(=O)[nH]c3=O)C[C@@H]2N=[N+]=[N-])cc1`, for which the inhibition of growth at 50 µM in the series on 5637 [14] worked out at 50%. Moreover, in [15], the “fold change (FC)” value turned out to be 4. The Ratio with 5637 [2] is on record as 19.4; in the series on 5637 [10], 0.5. The result in the series with 5637 [3], in the series with 5637 [5], with 5637 [8] and with 5637 [11] was Active. Also, in the series with 5637 [4], the IC50 is 51.6 µM. Also, the t50 in [6] is 22.5 min. For the same compound, the Activity result was “Non-toxic” in the series with Liver [7], 89.6% in the series on 5637 [9], “Non-toxic” in the series on Liver [12] and “Non-toxic” with Liver [13]. Also, the inhibition result in the series on Brain was “Active”.
Consider `Cc1cn([C@H]2C[C@H](N=[N+]=[N-])[C@@H](C[Se]c3ccc(Cl)cc3)O2)c(=O)[nH]c1=O`, for which, in the series on 5637 [14], the inhibition of growth at 50 µM was 50%. The “fold change (FC)” value in series [15] amounted to 4. Also, the Ratio in the series with 5637 [2] was 4.8; in the series with 5637 [10], 0.9. Further, the result with 5637 [3], in the series on 5637 [5], with 5637 [17], in the series on 5637 [8] and with 5637 [11] was Active. Further, the IC50 with 5637 [4] stood at 40.4 µM. Further, the Activity in the series with 5637 [16] is given as 71.12%; with Liver [7] it was “Non-toxic”; with 5637 [9] it was 92.8%; in the series on Liver [12], “Non-toxic”; in the series on Liver [13], “Non-toxic”. For the same compound, the t50 in series [6] came out at 15.2 min. The inhibition result in the series with Brain is “Active”.
With `Cc1cc(C)c([Se]C[C@H]2O[C@@H](n3cc(C)c(=O)[nH]c3=O)C[C@@H]2N=[N+]=[N-])c(C)c1`, the t50 in series [6] came to 97.5 min. The inhibition entry in the series with Brain was “Active”.
`Cc1cn([C@H]2C[C@H](N=[N+]=[N-])[C@@H](C[Se]c3cccc4ccccc34)O2)c(=O)[nH]c1=O`: the t50 in series [6] was 66.3 min. Also, the inhibition at 200 µM with Brain (1 h) was determined as 80%.
As for `Cc1cn([C@H]2C[C@H](N=[N+]=[N-])[C@@H](CO)O2)c(=O)[nH]c1=O` [ZIDOVUDINE], the inhibition of growth at 50 µM in the series on 5637 [14] amounted to 50%. For the same compound, in the series with 5637 [4], the IC50 stood at 7 µM. Also, the outcome in the series on 5637 [5] and in the series on 5637 [17] was inactive. The Activity in the series on 5637 [16] was 7.74%; with Liver [7], “Non-toxic”; with Liver [13], “Non-toxic”. Further, the “growth inhibition (GI)” value in the series with 5637 [18] is >50%. For the same compound, the t50 in [6] came to 66.5 min. Further, in the series on 5637 [8], the outcome was Active.
